{"source": "ChEMBL document CHEMBL5696442", "about": "“Discovery of type II inhibitors of TGFβ-activated kinase 1 (TAK1) and mitogen-activated protein kinase kinase kinase kinase 2 (MAP4K2)” (J Med Chem, 2015)", "key": {"[1]": {"biological_target": "Tyrosine-protein kinase Fer (Homo sapiens, UniProt P16591)", "sequence (P16591 whole entry, looked up)": "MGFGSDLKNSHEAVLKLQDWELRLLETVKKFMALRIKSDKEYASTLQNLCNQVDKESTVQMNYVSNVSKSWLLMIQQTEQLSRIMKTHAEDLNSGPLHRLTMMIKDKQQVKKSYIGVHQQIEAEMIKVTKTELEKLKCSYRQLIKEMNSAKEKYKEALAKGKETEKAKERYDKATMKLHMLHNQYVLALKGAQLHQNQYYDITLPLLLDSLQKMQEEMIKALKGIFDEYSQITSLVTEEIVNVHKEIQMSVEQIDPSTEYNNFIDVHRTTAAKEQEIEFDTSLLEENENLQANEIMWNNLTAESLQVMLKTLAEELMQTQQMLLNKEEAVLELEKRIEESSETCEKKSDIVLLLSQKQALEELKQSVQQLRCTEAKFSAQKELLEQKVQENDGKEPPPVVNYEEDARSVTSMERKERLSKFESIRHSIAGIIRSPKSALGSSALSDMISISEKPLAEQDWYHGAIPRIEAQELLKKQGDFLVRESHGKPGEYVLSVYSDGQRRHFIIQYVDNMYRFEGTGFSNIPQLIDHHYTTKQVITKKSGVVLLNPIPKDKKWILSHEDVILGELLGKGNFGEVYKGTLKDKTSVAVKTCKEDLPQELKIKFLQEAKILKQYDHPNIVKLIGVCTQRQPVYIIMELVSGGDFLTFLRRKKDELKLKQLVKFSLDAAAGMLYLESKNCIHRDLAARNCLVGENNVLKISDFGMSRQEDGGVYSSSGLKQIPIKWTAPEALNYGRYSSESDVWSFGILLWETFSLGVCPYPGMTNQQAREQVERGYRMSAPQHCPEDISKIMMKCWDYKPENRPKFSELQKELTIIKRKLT", "assay": "Inhibition of FER K1 labeling site in human Huh-7 cells at 10 uM by KiNativ Profiling analysis relative to control", "assay_type": "cell-based"}, "[2]": {"biological_target": "T1, Dual specificity mitogen-activated protein kinase kinase 3 (Homo sapiens) (UniProt P46734)", "T1 sequence (whole entry)": "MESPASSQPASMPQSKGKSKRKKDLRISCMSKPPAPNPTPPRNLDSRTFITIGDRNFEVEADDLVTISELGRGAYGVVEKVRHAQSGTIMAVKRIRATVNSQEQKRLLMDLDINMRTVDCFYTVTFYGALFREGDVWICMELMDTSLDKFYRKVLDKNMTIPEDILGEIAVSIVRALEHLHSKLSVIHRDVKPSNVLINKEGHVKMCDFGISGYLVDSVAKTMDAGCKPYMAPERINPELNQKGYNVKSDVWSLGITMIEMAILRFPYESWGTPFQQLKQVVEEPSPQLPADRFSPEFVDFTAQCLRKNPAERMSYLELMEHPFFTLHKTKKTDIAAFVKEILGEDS", "assay": "Inhibition of MEK3 (unknown origin) at 10 uM by Ambit Kinomescan binding assay"}, "[3]": {"biological_target": "Ribosomal protein S6 kinase alpha-3 (Homo sapiens) (UniProt P51812)", "sequence (P51812 whole entry, the tested form may be a part)": "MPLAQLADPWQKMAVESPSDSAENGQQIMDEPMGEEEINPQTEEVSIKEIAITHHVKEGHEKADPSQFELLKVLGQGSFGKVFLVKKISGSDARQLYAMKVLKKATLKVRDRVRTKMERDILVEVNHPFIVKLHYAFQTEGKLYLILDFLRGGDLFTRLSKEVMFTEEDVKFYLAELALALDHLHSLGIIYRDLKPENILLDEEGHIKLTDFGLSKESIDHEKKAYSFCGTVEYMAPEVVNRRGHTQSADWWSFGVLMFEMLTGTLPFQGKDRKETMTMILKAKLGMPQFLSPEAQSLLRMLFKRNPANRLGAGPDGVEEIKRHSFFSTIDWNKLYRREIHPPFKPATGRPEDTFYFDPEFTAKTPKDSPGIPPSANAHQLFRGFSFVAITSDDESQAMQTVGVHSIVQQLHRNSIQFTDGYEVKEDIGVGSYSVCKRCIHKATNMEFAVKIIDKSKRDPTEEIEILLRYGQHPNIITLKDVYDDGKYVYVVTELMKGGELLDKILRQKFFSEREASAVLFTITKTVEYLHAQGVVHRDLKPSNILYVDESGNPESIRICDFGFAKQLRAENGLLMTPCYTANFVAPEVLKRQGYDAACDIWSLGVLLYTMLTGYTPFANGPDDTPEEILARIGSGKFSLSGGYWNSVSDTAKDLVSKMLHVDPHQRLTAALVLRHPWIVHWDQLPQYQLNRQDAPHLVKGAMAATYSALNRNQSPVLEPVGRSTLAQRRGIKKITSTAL", "assay": "Inhibition of RSK2 Domain 2 K1 labeling site in human Huh-7 cells at 1 uM by KiNativ Profiling analysis relative to control", "assay_type": "cell-based"}, "[4]": {"biological_target": "G protein-coupled receptor kinase 4 (Homo sapiens) (UniProt P32298)", "sequence (P32298 whole entry, looked up)": "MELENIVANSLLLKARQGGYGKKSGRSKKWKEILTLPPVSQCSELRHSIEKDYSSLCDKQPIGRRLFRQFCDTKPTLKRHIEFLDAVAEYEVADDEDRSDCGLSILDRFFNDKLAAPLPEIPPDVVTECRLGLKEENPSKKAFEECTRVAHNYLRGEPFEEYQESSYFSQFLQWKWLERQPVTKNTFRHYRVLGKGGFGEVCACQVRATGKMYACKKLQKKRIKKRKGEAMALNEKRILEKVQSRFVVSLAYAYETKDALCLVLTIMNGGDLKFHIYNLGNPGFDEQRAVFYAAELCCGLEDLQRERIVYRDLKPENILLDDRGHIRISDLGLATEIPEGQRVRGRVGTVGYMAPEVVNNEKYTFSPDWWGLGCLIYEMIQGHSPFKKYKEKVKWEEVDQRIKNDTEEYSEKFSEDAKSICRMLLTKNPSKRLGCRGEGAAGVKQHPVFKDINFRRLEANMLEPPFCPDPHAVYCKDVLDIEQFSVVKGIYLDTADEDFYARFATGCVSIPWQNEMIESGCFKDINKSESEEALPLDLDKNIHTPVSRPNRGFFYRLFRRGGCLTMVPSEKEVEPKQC", "assay": "Inhibition of GRK4 (unknown origin) at 1 uM by Ambit Kinomescan binding assay relative to control; values are per cent of control"}, "[5]": {"biological_target": "Cyclin-dependent kinase 18 (Homo sapiens) (UniProt Q07002)", "sequence (Q07002 whole entry)": "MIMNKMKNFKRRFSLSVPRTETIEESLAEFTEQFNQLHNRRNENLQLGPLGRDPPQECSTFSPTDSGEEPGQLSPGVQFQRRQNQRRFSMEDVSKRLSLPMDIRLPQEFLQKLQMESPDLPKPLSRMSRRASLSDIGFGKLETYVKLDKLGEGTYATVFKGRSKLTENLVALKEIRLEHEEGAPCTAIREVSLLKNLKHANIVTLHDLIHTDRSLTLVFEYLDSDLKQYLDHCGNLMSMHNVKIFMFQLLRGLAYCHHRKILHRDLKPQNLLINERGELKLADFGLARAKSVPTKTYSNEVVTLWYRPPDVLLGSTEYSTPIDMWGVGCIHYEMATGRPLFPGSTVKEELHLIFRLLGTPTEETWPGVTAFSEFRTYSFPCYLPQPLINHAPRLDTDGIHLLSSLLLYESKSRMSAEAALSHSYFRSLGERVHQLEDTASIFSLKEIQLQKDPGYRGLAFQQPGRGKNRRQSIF", "assay": "Inhibition of PCTK3 (unknown origin) at 1 uM by Ambit Kinomescan binding assay relative to control", "outline": "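In vitro ATP-site competition binding assay against a panel of over 420 kinases (KinomeScan), with compound tested at 10 or 1 μM.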"}, "[6]": {"biological_target": "T2, Serine/threonine-protein kinase D2 (Homo sapiens) (UniProt Q9BZL6)", "T2 sequence (whole entry)": "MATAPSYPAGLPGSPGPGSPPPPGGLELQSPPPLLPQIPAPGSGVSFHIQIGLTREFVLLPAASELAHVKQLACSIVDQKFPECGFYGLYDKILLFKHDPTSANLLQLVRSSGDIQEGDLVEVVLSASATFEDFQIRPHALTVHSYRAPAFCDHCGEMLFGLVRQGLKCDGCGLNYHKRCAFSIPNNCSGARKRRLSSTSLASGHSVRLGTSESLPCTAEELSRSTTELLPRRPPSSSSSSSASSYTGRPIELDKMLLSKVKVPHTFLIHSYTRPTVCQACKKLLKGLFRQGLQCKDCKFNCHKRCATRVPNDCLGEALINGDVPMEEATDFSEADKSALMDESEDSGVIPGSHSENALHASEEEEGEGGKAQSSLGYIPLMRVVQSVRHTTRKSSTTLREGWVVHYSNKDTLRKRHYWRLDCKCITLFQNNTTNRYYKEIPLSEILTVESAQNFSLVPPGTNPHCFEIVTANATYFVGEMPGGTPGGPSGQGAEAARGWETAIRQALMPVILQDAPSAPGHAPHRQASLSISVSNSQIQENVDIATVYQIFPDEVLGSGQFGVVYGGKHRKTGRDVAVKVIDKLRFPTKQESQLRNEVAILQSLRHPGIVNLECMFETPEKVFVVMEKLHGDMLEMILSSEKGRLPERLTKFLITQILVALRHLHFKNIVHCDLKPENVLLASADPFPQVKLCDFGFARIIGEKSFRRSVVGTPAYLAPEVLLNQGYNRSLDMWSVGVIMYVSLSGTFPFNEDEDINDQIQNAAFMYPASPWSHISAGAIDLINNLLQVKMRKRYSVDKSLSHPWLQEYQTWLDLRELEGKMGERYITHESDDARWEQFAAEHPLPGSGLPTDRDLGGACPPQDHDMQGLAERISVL", "assay": "Inhibition of PRKD2 (unknown origin) at 1 uM by Ambit Kinomescan binding assay relative to control"}, "[7]": {"biological_target": "Tyrosine-protein kinase Fyn (Homo sapiens) (UniProt P06241)", "assay": "Inhibition of FYN ACT labeling site in human A-375 cells at 0.05 uM by KiNativ Profiling analysis relative to control", "assay_type": "cell-based"}, "[8]": {"biological_target": "Ribosomal protein S6 kinase alpha-3 (Homo sapiens) (UniProt P51812)", "assay": "Inhibition of RSK2 domain2 Lys2 labeling site harbouring TVEYLHAQGVVHRDLKPSNILYVDESGNPESIR in human Huh-7 cells at 1 uM by KiNativ Profiling analysis relative to control", "assay_type": "cell-based"}, "[9]": {"biological_target": "Ribosomal protein S6 kinase alpha-3 (Homo sapiens) (UniProt P51812)", "assay": "Inhibition of RSK2 domain2 Protein Kinase Domain labeling site in human Huh-7 cell lysate at 1 uM by KiNativ Profiling analysis relative to control", "assay_type": "subcellular"}, "[10]": {"biological_target": "T3, Inhibitor of nuclear factor kappa-B kinase subunit epsilon (Homo sapiens) (UniProt Q14164)", "T3 sequence (whole entry)": "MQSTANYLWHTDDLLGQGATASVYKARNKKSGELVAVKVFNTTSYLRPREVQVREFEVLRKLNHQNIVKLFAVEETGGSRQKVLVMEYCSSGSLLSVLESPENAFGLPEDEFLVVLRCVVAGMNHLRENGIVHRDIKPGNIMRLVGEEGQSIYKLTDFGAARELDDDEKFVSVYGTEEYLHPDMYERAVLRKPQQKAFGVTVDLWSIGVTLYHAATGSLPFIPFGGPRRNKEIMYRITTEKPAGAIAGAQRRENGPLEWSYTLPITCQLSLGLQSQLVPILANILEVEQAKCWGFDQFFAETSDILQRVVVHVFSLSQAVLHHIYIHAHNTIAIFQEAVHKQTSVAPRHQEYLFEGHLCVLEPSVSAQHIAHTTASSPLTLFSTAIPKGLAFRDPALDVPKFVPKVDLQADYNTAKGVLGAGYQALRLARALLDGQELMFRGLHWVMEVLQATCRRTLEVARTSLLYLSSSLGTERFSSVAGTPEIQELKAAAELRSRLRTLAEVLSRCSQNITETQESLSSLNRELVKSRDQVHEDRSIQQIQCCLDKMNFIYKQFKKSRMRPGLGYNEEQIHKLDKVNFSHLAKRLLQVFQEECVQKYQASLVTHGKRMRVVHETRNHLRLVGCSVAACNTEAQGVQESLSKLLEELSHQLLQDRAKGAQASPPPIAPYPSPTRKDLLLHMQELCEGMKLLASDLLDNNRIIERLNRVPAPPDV", "assay": "Inhibition of IKKe Lys2 labeling site in human Huh-7 cells at 1 uM by KiNativ Profiling analysis relative to control", "assay_type": "cell-based"}, "[11]": {"biological_target": "DNA-PK/Ku70/Ku85 (Homo sapiens) (UniProt P78527+P12956+P13010)", "assay": "Inhibition of DNAPK ATP labeling site harbouring KGGSWIQEINVAEKNWYPR in human Huh-7 cell lysate at 1 uM by KiNativ Profiling analysis relative to control", "assay_type": "subcellular"}, "[12]": {"biological_target": "Serine/threonine-protein kinase WNK1 (Homo sapiens) (UniProt Q9H4A3)", "sequence (Q9H4A3 whole entry, looked up)": "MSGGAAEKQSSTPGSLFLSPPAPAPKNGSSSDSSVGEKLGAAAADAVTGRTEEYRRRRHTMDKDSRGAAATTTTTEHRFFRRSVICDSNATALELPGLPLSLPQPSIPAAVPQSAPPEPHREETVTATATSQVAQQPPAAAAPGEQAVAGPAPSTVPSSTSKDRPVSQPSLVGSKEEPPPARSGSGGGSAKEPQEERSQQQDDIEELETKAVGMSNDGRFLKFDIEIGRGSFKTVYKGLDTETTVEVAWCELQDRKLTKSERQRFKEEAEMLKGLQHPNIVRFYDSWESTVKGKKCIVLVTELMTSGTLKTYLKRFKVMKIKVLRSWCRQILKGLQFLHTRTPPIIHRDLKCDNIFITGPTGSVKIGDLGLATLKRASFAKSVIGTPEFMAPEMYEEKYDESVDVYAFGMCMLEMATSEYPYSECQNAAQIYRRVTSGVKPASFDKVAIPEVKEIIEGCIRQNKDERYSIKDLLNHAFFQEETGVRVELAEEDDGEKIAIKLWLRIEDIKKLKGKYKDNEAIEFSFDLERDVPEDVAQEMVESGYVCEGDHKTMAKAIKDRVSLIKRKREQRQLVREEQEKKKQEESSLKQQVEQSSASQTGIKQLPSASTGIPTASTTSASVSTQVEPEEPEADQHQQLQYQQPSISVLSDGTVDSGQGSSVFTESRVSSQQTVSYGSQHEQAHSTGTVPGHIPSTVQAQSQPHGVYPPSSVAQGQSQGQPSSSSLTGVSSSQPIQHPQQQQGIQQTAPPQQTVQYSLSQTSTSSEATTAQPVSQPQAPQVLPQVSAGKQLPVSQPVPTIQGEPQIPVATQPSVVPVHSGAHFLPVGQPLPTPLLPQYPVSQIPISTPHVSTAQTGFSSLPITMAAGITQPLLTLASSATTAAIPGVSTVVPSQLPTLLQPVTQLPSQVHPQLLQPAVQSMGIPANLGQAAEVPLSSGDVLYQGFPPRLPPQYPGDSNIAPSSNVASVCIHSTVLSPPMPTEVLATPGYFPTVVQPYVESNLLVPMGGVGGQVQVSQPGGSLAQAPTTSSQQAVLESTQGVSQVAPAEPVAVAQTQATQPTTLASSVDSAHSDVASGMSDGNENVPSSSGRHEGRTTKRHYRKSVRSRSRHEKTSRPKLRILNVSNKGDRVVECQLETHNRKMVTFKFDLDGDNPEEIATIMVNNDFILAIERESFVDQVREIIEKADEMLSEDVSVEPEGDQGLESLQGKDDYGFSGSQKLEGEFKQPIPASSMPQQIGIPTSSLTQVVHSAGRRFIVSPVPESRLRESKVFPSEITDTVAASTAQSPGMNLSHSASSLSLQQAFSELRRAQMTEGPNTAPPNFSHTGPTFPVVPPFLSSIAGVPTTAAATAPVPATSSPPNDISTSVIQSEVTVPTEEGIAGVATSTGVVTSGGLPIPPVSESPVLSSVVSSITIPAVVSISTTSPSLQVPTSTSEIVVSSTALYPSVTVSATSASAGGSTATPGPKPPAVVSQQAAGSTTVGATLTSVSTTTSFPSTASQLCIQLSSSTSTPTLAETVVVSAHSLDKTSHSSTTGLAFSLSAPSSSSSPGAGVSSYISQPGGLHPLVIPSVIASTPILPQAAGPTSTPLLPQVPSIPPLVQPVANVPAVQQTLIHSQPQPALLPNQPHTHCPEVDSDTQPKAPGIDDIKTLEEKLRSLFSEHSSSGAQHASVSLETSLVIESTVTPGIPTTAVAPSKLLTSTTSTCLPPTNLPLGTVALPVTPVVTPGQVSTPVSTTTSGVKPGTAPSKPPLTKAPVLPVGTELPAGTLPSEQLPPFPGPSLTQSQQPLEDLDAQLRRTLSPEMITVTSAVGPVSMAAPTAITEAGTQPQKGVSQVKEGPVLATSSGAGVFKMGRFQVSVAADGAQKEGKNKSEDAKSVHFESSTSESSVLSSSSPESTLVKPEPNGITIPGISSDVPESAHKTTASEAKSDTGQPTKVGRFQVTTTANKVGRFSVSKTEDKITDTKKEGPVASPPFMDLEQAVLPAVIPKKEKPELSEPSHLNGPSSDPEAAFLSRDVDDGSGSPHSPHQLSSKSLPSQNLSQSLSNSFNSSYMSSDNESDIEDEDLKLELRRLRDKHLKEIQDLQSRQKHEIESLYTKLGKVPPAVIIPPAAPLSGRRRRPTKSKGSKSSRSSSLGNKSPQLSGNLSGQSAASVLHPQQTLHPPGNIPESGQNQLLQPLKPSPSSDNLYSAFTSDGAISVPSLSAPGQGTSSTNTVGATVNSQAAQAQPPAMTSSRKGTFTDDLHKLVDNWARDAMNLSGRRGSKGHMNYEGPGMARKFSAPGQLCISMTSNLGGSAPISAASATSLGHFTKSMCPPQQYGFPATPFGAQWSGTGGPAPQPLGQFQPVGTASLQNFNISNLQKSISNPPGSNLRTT", "assay": "Inhibition of Wnk1 ACT labeling site in human Huh-7 cell lysate at 1 uM by KiNativ Profiling analysis relative to control", "assay_type": "subcellular"}}, "note": "The source made the active and inactive calls. The rule behind the calls is not given here.", "data": [{"smiles": "CCN1CCN(Cc2ccc(NC(=O)c3ccc(C)c(Oc4ccnc5[nH]ccc45)c3)cc2C(F)(F)F)CC1", "values": [{"measurement": "inhibition", "setting": "[1]", "result": 83.3, "unit": "%"}, {"measurement": "inhibition", "setting": "[2]", "result": "inactive"}, {"measurement": "inhibition", "setting": "[3]", "result": "inactive"}]}, {"smiles": "CCN1CCN(Cc2ccc(NC(=O)c3ccc(C)c(/C=C/c4cnc5[nH]ccc5c4OC)c3)cc2C(F)(F)F)CC1", "values": [{"measurement": "residual activity", "setting": "[4]", "result": 40, "unit": "%"}, {"measurement": "inhibition", "setting": "[5]", "result": 84, "unit": "%"}, {"measurement": "inhibition", "setting": "[6]", "result": 81, "unit": "%"}, {"measurement": "inhibition", "setting": "[7]", "result": 38.9, "unit": "%"}]}, {"smiles": "CNc1cc(Oc2cc(C(=O)Nc3cc(N4CCN(C)CC4)cc(C(F)(F)F)c3)ccc2C)ncn1", "values": [{"measurement": "inhibition", "setting": "[8]", "result": 11.5, "unit": "%"}, {"measurement": "inhibition", "setting": "[9]", "result": 5.9, "unit": "%"}, {"measurement": "inhibition", "setting": "[10]", "result": 17.7, "unit": "%"}, {"measurement": "inhibition", "setting": "[11]", "result": 15.9, "unit": "%"}, {"measurement": "inhibition", "setting": "[12]", "result": -6.9, "unit": "%"}]}]}
